The text below walks through data of ChEMBL document CHEMBL4371057, “Hydroxamic Acid Inhibitors Provide Cross-Species Inhibition of Plasmodium M1 and M17 Aminopeptidases” (J Med Chem, 2019).

Series [1] deals with Plasmodium falciparum. Nature of the series: Antimalarial activity against Plasmodium falciparum 3D7 after 72 hrs by DAPI staining-based confocal imaging analysis. It counts as functional, organism-based. The settings on record: 3D7, 72 h. Summed up: (§1)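 Exposed to a 16-point dose series (40 μM to 0.4 nM final, 0.4% DMSO) for 72 h at 37 °C in 90% N2/5% CO2/5% O2. DAPI-stained and imaged confocally. Two biological replicates, each with two technical repeats.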

Series [2] in a line: Selectivity index, ratio of CC50 for HEK293 cells to IC50 for Plasmodium falciparum 3D7. The note with it: human, read-out: Ratio CC50/IC50. It is filed as toxicity.
Series [3] is described as follows: Inhibition of Plasmodium vivax C-terminal His6-tagged M17 aminopeptidase (203 to 621 residues) expressed in Escherichia coli BL21(DE3) preincubated for 20 mins followed by L-leucine-7-amido-4-methylcoumarin addition by Morrison equation analysis. In a few lines: (§2)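 Recombinant enzymes (Ni-NTA then size exclusion) were preincubated 20 min with inhibitor in 100 mM Tris-HCl pH 8.0, with 2 mM CoCl2 for Pf-M17 and 1 mM for Pv-M17. Leu-AMC substrate: 20 μM (Pf-M1), 40 μM (Pv-M1), 10 μM (both M17). Read at 37 °C, 355/460 nm, to steady-state velocity. Ki from a Morrison tight-binding fit; biological triplicate from three protein preparations.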

The test system of series [4] is Plasmodium falciparum. Nature of the series: Reversible inhibition of Plasmodium falciparum C-terminal His6-tagged M17 aminopeptidase (85 to 605 residues) expressed in Escherichia coli BL21(DE3) assessed as enzyme activity recovery at 150 uM preincubated followed by compound washout for 5 hrs and subsequent L-leucine-7-amido-4-methylcoumarin substrate addition by fluorescence assay. In a few lines:
(§3)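 Pf-M17 (20 μM) was incubated overnight at 4 °C with 150 μM compound, 150 μM bestatin, 2 mM EDTA, or buffer (50 mM HEPES pH 8, 300 mM NaCl). It was then washed by repeated 10-fold concentration/dilution for up to 7 h, incubated 10 min in 1 mM MnCl2, 100 mM Tris pH 8.0, given 25 μM Leu-AMC (final), and fluorescence followed for 30 min.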

Series [5] has as its system Plasmodium falciparum. Nature of the series: Reversible inhibition of Plasmodium falciparum C-terminal His6-tagged M17 aminopeptidase (85 to 605 residues) expressed in Escherichia coli BL21(DE3) assessed as enzyme activity recovery at 150 uM preincubated followed by compound washout for 7 hrs and subsequent L-leucine-7-amido-4-methylcoumarin substrate addition by fluorescence assay relative to control. Also on record: scale not given: the % may be the effect or the level left. Summed up:
as §3

Series [6] in a line: Selectivity ratio of Ki for Plasmodium falciparum C-terminal His6-tagged M1 aminopeptidase (195 to 1085 residues) expressed in Escherichia coli BL21(DE3) to Ki for Plasmodium vivax C-terminal His6-tagged M1 aminopeptidase (195 to 1097 residues) expressed in Escherichia coli BL21(DE3).
Series [7] is described as follows: Inhibition of Plasmodium vivax C-terminal His6-tagged M1 aminopeptidase (195 to 1097 residues) expressed in Escherichia coli BL21(DE3) preincubated for 20 mins followed by L-leucine-7-amido-4-methylcoumarin addition by Morrison equation analysis. Summed up: as §2
Series [8] can be described thus: Inhibition of Plasmodium falciparum C-terminal His6-tagged M17 aminopeptidase (85 to 605 residues) expressed in Escherichia coli BL21(DE3) preincubated for 20 mins followed by L-leucine-7-amido-4-methylcoumarin addition by Morrison equation analysis. Summed up: as §2
The nature of series [9]: Growth inhibition of HEK293 cells at 40 uM after 72 hrs by resazurin dye based assay relative to control. It is filed as cell-based. The note with it: human, read-out: GI. In a few lines: (§4)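 HEK293 cells kept in DMEM with 10% FBS. Exposed to compounds for 72 h at 37 °C, 5% CO2, using the same dilution scheme as the parasite assay (top 40 μM). Medium then replaced with 44 μM resazurin, and fluorescence (530/595 nm) read after 5–6 h.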
A general note: The colour change of resazurin is a common sign of viable cells or microbes.

Series [10] is described as follows: Growth inhibition of HEK293 cells at 10 uM after 72 hrs by resazurin dye based assay relative to control. It is filed as cell-based. The note with it: human, read-out: GI. In a few lines:
as §4

For series [11], the system named is Plasmodium falciparum. Nature of the series: Antimalarial activity against Plasmodium falciparum Dd2 after 72 hrs by DAPI staining-based confocal imaging analysis. It counts as functional, organism-based. The settings on record: Plasmodium falciparum, Dd2, 72 h; read-out: IC50. Summed up:
as §1

Series [12] is described as follows: Inhibition of Plasmodium falciparum C-terminal His6-tagged M1 aminopeptidase (195 to 1085 residues) expressed in Escherichia coli BL21(DE3) preincubated for 20 mins followed by L-leucine-7-amido-4-methylcoumarin addition by Morrison equation analysis. In a few lines:
as §2

For series [13], the system named is Plasmodium falciparum. The note with it: 2 mM.
In series [14] the target is Matrix metalloproteinase-9 (Homo sapiens, UniProt P14780). Description: Inhibition of MMP9 (unknown origin) preincubated for 1 hr followed by (QF)-24 substrate addition measured at 1 min time interval for 1 hr by fluorescence assay.
Sequence of Matrix metalloproteinase-9 (P14780 whole entry): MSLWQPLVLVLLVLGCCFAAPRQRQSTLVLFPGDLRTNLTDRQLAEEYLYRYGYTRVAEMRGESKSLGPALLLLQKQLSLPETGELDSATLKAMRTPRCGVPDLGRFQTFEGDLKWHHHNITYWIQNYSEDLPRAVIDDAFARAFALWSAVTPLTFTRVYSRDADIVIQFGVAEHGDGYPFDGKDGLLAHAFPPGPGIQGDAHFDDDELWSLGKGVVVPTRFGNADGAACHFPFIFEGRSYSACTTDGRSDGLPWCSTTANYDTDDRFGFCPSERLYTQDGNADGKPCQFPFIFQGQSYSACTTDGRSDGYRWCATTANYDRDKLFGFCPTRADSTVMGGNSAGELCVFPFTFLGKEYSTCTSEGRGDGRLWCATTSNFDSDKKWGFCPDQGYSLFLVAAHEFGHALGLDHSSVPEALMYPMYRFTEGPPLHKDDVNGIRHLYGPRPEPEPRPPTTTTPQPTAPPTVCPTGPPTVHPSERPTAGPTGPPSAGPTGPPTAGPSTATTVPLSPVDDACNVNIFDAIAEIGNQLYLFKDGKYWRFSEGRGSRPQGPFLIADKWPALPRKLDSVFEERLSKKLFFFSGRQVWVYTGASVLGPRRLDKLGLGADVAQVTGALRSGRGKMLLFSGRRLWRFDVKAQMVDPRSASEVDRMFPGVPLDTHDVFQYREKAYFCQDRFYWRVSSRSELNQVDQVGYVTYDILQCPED
Series [15] deals with Neutrophil collagenase (Homo sapiens) (UniProt P22894). Description: Inhibition of MMP8 (unknown origin) preincubated for 1 hr followed by (QF)-24 substrate addition measured at 1 min time interval for 1 hr by fluorescence assay. In a few lines:
(§5)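 MMPs were activated with 1 mM 4-aminophenylmercuric acetate (50 mM HEPES, 150 mM NaCl, 5 mM CaCl2, pH 7.0, 1 h, rt). 1 μM QF24 was added at 37 °C and read at 320/405 nm every minute for 1 h. IC50 from a four-parameter Hill fit; three independent experiments.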

Series [16] addresses 72 kDa type IV collagenase (Homo sapiens, UniProt P08253). Nature of the series: Inhibition of MMP2 (unknown origin) preincubated for 1 hr followed by (QF)-24 substrate addition measured at 1 min time interval for 1 hr by fluorescence assay.
The target of series [17] is T1, Matrilysin (Homo sapiens) (UniProt P09237).
T1 sequence (whole entry): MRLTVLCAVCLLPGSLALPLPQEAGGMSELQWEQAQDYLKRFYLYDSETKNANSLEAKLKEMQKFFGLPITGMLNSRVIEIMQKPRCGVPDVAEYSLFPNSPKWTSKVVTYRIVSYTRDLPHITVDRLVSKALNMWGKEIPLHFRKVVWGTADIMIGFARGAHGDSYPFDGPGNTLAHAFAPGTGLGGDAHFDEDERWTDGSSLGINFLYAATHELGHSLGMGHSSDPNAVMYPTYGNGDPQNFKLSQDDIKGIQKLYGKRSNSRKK
Description: Inhibition of MMP7 (unknown origin) preincubated for 1 hr followed by (QF)-24 substrate addition measured at 1 min time interval for 1 hr by fluorescence assay. Summed up:
as §5

A short description of series [18]: Cytotoxicity against HEK293 cells after 72 hrs by resazurin dye based assay. It is filed as cell-based. The settings on record: human. Summed up: as §4
The target in series [19] is Aminopeptidase N (Homo sapiens, UniProt P15144). Nature of the series: Inhibition of human APN expressed in HEK293 cells preincubated for 10 mins followed by L-leucine-7-amido-4-methylcoumarin addition by fluorescence assay.
Sequence of Aminopeptidase N (P15144 whole entry): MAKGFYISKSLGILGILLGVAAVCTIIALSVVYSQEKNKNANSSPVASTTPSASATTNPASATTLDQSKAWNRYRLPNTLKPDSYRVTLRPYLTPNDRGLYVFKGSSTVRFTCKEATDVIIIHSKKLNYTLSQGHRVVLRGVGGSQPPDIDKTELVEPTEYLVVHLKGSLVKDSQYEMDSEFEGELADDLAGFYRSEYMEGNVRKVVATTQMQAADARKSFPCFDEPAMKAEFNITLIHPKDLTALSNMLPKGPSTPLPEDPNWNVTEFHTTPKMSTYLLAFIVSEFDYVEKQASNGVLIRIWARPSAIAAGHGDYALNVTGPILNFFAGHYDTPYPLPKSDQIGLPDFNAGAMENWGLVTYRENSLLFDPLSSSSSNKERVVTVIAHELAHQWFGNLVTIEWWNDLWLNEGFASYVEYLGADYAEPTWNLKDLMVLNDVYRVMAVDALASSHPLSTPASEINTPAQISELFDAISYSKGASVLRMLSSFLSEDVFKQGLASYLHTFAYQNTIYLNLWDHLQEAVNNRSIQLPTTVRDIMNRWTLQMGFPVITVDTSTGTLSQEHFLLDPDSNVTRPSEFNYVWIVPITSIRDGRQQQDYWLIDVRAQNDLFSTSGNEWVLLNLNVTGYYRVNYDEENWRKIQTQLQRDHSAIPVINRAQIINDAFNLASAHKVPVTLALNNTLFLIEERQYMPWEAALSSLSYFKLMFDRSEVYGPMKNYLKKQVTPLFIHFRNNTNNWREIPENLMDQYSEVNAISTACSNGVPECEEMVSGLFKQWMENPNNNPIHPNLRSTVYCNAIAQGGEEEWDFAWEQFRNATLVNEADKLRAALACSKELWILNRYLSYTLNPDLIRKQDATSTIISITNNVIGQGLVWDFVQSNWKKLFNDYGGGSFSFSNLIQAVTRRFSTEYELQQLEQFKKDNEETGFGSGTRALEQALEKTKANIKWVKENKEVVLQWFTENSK
The subject of series [20] is Insulin-regulated aminopeptidase (Homo sapiens). Nature of the series: Inhibition of human IRAP at <200 uM preincubated for 10 mins followed by L-leucine-7-amido-4-methylcoumarin addition by fluorescence assay.

SMILES strings stand for the structures. Activity calls are given as the source filed them. The calls are words filed in the database; no cut-off is given here.

Sequence of Neutrophil collagenase (Homo sapiens) (P22894 101-467 limits assumed): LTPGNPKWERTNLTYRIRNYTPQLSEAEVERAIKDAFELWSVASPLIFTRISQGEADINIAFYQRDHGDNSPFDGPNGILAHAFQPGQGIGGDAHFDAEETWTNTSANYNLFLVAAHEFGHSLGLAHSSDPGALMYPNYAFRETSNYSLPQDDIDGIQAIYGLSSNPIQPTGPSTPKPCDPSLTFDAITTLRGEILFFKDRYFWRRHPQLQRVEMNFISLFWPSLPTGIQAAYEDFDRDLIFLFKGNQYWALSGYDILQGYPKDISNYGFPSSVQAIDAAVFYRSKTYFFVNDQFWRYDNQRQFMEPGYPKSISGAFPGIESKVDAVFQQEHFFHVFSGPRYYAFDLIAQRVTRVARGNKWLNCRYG
Sequence of 72 kDa type IV collagenase (P08253 whole entry): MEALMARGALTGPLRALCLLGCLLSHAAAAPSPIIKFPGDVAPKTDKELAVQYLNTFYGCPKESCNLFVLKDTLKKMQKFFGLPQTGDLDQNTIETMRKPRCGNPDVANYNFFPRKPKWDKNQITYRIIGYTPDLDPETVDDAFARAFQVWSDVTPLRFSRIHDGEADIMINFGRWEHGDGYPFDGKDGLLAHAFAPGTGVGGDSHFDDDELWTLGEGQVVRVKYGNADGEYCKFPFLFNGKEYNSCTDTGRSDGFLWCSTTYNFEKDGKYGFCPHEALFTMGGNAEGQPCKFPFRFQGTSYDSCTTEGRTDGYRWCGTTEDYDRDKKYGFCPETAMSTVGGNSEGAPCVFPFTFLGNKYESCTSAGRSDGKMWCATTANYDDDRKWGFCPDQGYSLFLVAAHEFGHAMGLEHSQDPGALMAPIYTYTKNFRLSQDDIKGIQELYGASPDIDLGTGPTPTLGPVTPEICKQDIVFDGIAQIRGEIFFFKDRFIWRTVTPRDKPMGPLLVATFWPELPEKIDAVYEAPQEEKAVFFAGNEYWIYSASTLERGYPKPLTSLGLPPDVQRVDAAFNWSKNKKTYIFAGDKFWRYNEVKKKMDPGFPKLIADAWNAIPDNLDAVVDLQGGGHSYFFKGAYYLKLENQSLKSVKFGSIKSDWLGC

With `O=C(NO)C(NC(=O)C12CC3CC(CC(C3)C1)C2)c1ccc(-c2cc(F)c(F)c(F)c2)cc1` (configuration not stated), the IC50 (commonly the concentration needed to halve the response being measured) turned out to be 0.357 µM in series [1] and 0.313 µM in [11]. Besides, in series [2], the selectivity ratio was at least 56. Also, the Ki (as a rule, a measure of affinity in units of concentration, obtained from inhibition or displacement) in series [3] came to 0.0186 µM; in series [7], 0.122 µM; in [8], 0.0289 µM; in series [12] it was 0.137 µM. Besides, the inhibition entry in series [4] is “Active”. Moreover, the Activity in series [5] came out at 20%. The Ratio Ki in series [6] amounted to 1.1. Further, the inhibition at 72 h, 40 µM in series [9] was 42.9%. In addition, in series [10], the inhibition at 72 h, 10 µM came to 2.1%.
`O=C(O)CN(CCN(CC(=O)O)CC(=O)O)CC(=O)O`: the inhibition result in series [13] was “Active”.
Regarding `CC(C)C[C@@H](C(=O)N[C@H](C(=O)OC1CCCC1)c1ccccc1)C(O)C(=O)NO` (some centres not stated), the IC50 in series [14] worked out at 1.5 µM; in series [16], 0.19 µM. For the same compound, the inhibition result in [15] and in series [17] was “Active” throughout.
Take `CC(C)(C)CC(=O)NC(C(=O)NO)c1ccc(-c2cc(F)c(F)c(F)c2)cc1` (configuration not stated): the IC50 in series [1] is 0.0146 µM; in series [14] it was above 1000 µM; in series [16], 17 µM; in [11], 0.0138 µM. For the same compound, the selectivity ratio in series [2] was at least 1370. Moreover, the inhibitory constant (Ki) in series [3] is 0.0036 µM; in series [19], 0.3 µM; in series [7] it was 0.00639 µM; in [8] it was 0.101 µM; in series [12] it was 0.269 µM. Also, the CC50 (commonly the concentration that lowers cell viability or growth by half) at 72 h in series [18] was at least 20 µM. For the same compound, the Ratio Ki in series [6] came out at 42.1. For the same compound, the inhibition result in series [15] and in series [17] was “Active” in each case. Further, the inhibition at 72 h, 40 µM in series [9] was determined as 98.4%. Moreover, the inhibition at 72 h, 10 µM in [10] was determined as 4.8%. Further, in series [20], the inhibition entry is “inactive”.
For the compound `CNC(=O)[C@@H](NC(=O)[C@H](CC(C)C)[C@H](O)C(=O)NO)C(C)(C)C`, the inhibition result in [15] and in series [17] was “Active” throughout.
For the compound `CC(C)C[C@H](NC(=O)[C@@H](O)[C@H](N)Cc1ccccc1)C(=O)O`, the inhibition result in [4] is “Active”.
